Laboratory results: ChEMBL document CHEMBL3588850, “Multivalent Amino Sugars to Recognize Different TAR RNA Conformations” (Medchemcomm, 2014)

Columns and labels:
Nucleic Acid [1] = assay: Binding affinity to wild type HIV1 TAR RNA at pH 6.8 by ethidium bromide displacement assay; assay type: nucleic-acid assay, Human immunodeficiency virus 1
Summary of the method: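 TAR RNA (200 nM/strand) and EtBr (5 μM) in 100 mM KCl, 10 mM SC, 0.5 mM EDTA, pH 6.8, titrated with ligand aliquots (at most 4% v/v). Fluorescence excited at 545 nm and read at 610 nm. IC50 is the ligand concentration that displaces 50% of EtBr, taken from a sigmoidal fit of fraction displaced versus log ligand concentration.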

Nucleic Acid [2] = assay: Binding affinity to HIV1 TAR RNA U3 bulge mutant at assessed as association constant at pH 6.8 by ethidium bromide displacement assay based Scatchard analysis method; assay type: nucleic-acid assay; settings: Human immunodeficiency virus 1
Summary of the method: (§1)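 Synthetic 2′-ACE-protected TAR RNA, deprotected, heated 98 °C 5 min, then ice-cooled 15 min. TAR RNA at 200 nM/strand with ethidium bromide 5 μM in 100 mM KCl, 10 mM SC, 0.5 mM EDTA, pH 6.8. Ligand added stepwise, ≤4% v/v. Excitation 545 nm, emission 580–660 nm, intensity at 610 nm normalized. IC50 from sigmoidal fit of fraction EtBr displaced vs log ligand; association constants from Scatchard analysis.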

Nucleic Acid [3] = assay: Binding affinity to HIV1 TAR RNA tetraloop mutant at pH 6.8 by ethidium bromide displacement assay; assay type: nucleic-acid assay, Human immunodeficiency virus 1; summary of the method: as §1
Nucleic Acid [4] = assay: Binding affinity to wild type HIV1 TAR RNA assessed as association constant at pH 6.8 by ethidium bromide displacement assay based Scatchard analysis method; assay type: nucleic-acid assay; settings: Human immunodeficiency virus 1
Summary of the method: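 Ethidium bromide displacement: 5 μM EtBr with TAR RNA at 200 nM/strand (under 20% of EtBr bound) in 100 mM KCl, 10 mM SC, 0.5 mM EDTA, pH 6.8. Ligand added in concentrated aliquots, at most 4% v/v. Excitation 545 nm, emission 580–660 nm, intensity at 610 nm. Association constant obtained by Scatchard analysis of the titration data.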

Nucleic Acid [5] = assay: Binding affinity to HIV1 TAR RNA bulgeless tetraloop mutant at pH 6.8 by ethidium bromide displacement assay; assay type: nucleic-acid assay, Human immunodeficiency virus 1; summary of the method: as §1
Nucleic Acid [6] = assay: Binding affinity to HIV1 TAR RNA U3 bulge mutant at pH 6.8 by ethidium bromide displacement assay; assay type: nucleic-acid assay, Human immunodeficiency virus 1; summary of the method: as §1
Nucleic Acid [7] = assay: Binding affinity to HIV1 TAR RNA tetraloop mutant assessed as association constant at pH 6.8 by ethidium bromide displacement assay based Scatchard analysis method; assay type: nucleic-acid assay; settings: Human immunodeficiency virus 1; summary of the method: as §1
Nucleic Acid [8] = assay: Binding affinity to HIV1 TAR RNA bulgeless tetraloop mutant assessed as association constant at pH 6.8 by ethidium bromide displacement assay based Scatchard analysis method; assay type: nucleic-acid assay; settings: Human immunodeficiency virus 1; summary of the method: as §1
Nucleic Acid [9] = assay: Binding affinity to HIV1 TAR RNA bulgeless mutant assessed as association constant at pH 6.8 by ethidium bromide displacement assay based Scatchard analysis method; assay type: nucleic-acid assay; settings: Human immunodeficiency virus 1; summary of the method: as §1
Nucleic Acid [10] = assay: Binding affinity to HIV1 TAR RNA bulgeless mutant at pH 6.8 by ethidium bromide displacement assay; assay type: nucleic-acid assay, Human immunodeficiency virus 1; summary of the method: as §1
[11] = system: Human immunodeficiency virus 1; assay: Induction of thermal stability changes in HIV1 TAR RNA bulgeless tetraloop mutant assessed as change in melting temperature using 1 molar equivalents of compound pre-incubated for 4 hrs at pH 6.8 at 4 degC before test by UV thermal denaturation assay
Summary of the method: (§2)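 TAR RNA mutants at 1 μM/strand mixed with 1 or 2 molar equivalents of ligand in 100 mM KCl, 10 mM SC, 0.5 mM EDTA, pH 6.8, then held 4 h at 4 °C. Absorbance at 260 nm in 1 cm cuvettes, 15–100 °C, heating 0.3 °C/min. Tm taken from first-derivative plots and compared with the no-ligand sample.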

[12] = system: Human immunodeficiency virus 1; assay: Induction of thermal stability changes in wild type HIV1 TAR RNA assessed as change in melting temperature using 2 molar equivalents of compound pre-incubated for 4 hrs at pH 6.8 at 4 degC before test by UV thermal denaturation assay
[13] = system: Human immunodeficiency virus 1; assay: Induction of thermal stability changes in wild type HIV1 TAR RNA assessed as change in melting temperature using 1 molar equivalents of compound pre-incubated for 4 hrs at pH 6.8 at 4 degC before test by UV thermal denaturation assay
[14] = system: Human immunodeficiency virus 1; assay: Induction of thermal stability changes in HIV1 TAR RNA tetraloop mutant assessed as change in melting temperature using 2 molar equivalents of compound pre-incubated for 4 hrs at pH 6.8 at 4 degC before test by UV thermal denaturation assay; summary of the method: as §2
[15] = system: Human immunodeficiency virus 1; assay: Induction of thermal stability changes in HIV1 TAR RNA tetraloop mutant assessed as change in melting temperature using 1 molar equivalents of compound pre-incubated for 4 hrs at pH 6.8 at 4 degC before test by UV thermal denaturation assay; summary of the method: as §2
[16] = system: Human immunodeficiency virus 1; assay: Induction of thermal stability changes in HIV1 TAR RNA bulgeless mutant assessed as change in melting temperature using 1 molar equivalents of compound pre-incubated for 4 hrs at pH 6.8 at 4 degC before test by UV thermal denaturation assay; summary of the method: as §2
[17] = system: Human immunodeficiency virus 1; assay: Induction of thermal stability changes in HIV1 TAR RNA U3 bulge mutant assessed as change in melting temperature using 2 molar equivalents of compound pre-incubated for 4 hrs at pH 6.8 at 4 degC before test by UV thermal denaturation assay; summary of the method: as §2
[18] = system: Human immunodeficiency virus 1; assay: Induction of thermal stability changes in HIV1 TAR RNA U3 bulge mutant assessed as change in melting temperature using 1 molar equivalents of compound pre-incubated for 4 hrs at pH 6.8 at 4 degC before test by UV thermal denaturation assay; summary of the method: as §2

Compound | IC50 (Nucleic Acid [1]) | K (Nucleic Acid [2]) | IC50 (Nucleic Acid [3]) | K (Nucleic Acid [4]) | IC50 (Nucleic Acid [5]) | IC50 (Nucleic Acid [6]) | K (Nucleic Acid [7]) | K (Nucleic Acid [8]) | K (Nucleic Acid [9]) | IC50 (Nucleic Acid [10]) | ΔTm [11] | ΔTm [12] | ΔTm [13] | ΔTm [14] | ΔTm [15] | ΔTm [16] | ΔTm [17] | ΔTm [18]
NC[C@@H]1O[C@H](O[C@H]2[C@@H](O)[C@H](O[C@@H]3[C@@H](O)[C@H](N)C[C@H](N)[C@H]3O[C@H]3O[C@H](CN)[C@@H](O)[C@H](O)[C@H]3N)O[C@@H]2Cn2cc(CCCCCCc3cn(C[C@H]4O[C@@H](O[C@@H]5[C@@H](O)[C@H](N)C[C@H](N)[C@H]5O[C@H]5O[C@H](CN)[C@@H](O)[C@H](O)[C@H]5N)[C@H](O)[C@@H]4O[C@H]4O[C@@H](CN)[C@@H](O)[C@H](O)[C@H]4N)nn3)nn2)[C@H](N)[C@@H](O)[C@@H]1O | 126 nM | 3.8 ×10⁶ /M | 214 nM | 6.6 ×10⁷ /M | 150 nM | 256 nM | 5 ×10⁶ /M | 5.9 ×10⁷ /M | 6.3 ×10⁷ /M | 146 nM |  |  |  |  |  |  |  | 
NC[C@@H]1O[C@H](O[C@H]2[C@@H](O)[C@H](O[C@@H]3[C@@H](O)[C@H](N)C[C@H](N)[C@H]3O[C@H]3O[C@H](CN)[C@@H](O)[C@H](O)[C@H]3N)O[C@@H]2Cn2cc(COCCCCCCCCOCc3cn(C[C@H]4O[C@@H](O[C@@H]5[C@@H](O)[C@H](N)C[C@H](N)[C@H]5O[C@H]5O[C@H](CN)[C@@H](O)[C@H](O)[C@H]5N)[C@H](O)[C@@H]4O[C@H]4O[C@@H](CN)[C@@H](O)[C@H](O)[C@H]4N)nn3)nn2)[C@H](N)[C@@H](O)[C@@H]1O | 156 nM | 4.8 ×10⁶ /M | 188 nM | 7.6 ×10⁶ /M | 106 nM | 234 nM | 1.4 ×10⁷ /M | 7.2 ×10⁷ /M | 6.8 ×10⁷ /M | 108 nM |  |  |  |  |  |  |  | 
NC[C@@H]1O[C@H](O[C@H]2[C@@H](O)[C@H](O[C@@H]3[C@@H](O)[C@H](N)C[C@H](N)[C@H]3O[C@H]3O[C@H](CN)[C@@H](O)[C@H](O)[C@H]3N)O[C@@H]2CO)[C@H](N)[C@@H](O)[C@@H]1O [FRAMYCETIN] | 378 nM |  | 684 nM |  | 192 nM |  |  | 1.6 ×10⁷ /M | 3 ×10⁷ /M | 150 nM | 0 °C | 0.5 °C | 0.2 °C | 1 °C | 1 °C | 1 °C | 1 °C | 0 °C
